Results reported in ChEMBL document CHEMBL1158750, “Merosesquiterpenes from two sponges of the genus Dysidea” (2005).

What was measured:
Assay type in all cases: functional
Conditions in all cases: for CC50: read-out: LC50 (the source's name)
A549 = test: Cytotoxicity against human A549 cells by SRB assay
Outline: (§1)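 Human tumor cell line (A-549 lung carcinoma, HT-29 colon adenocarcinoma, MDA-MB-231 mammary gland adenocarcinoma) growth and viability measured by colorimetric sulforhodamine B (SRB) staining. Parameters derived were GI50 (50% growth inhibition), TGI (total growth inhibition) and LC50 (50% cell killing).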

MDA-MB-231 = test: Cytotoxicity against human MDA-MB-231 cells by SRB assay; outline: as §1
HT-29 = test: Cytotoxicity against human HT-29 cells by SRB assay; outline: as §1

Row | SMILES | GI50 (A549) [µM] | GI50 (MDA-MB-231) [µM] | TGI (A549) [µM] | CC50 (A549) [µM] | GI50 (HT-29) [µM] | TGI (HT-29) [µM] | CC50 (HT-29) [µM] | TGI (MDA-MB-231) [µM] | CC50 (MDA-MB-231) [µM]
1 | CC1(C)CCC[C@]2(C)[C@@H](Cc3cc(O)ccc3O)[C@](C)(O)CC[C@@H]12 | 17.4 | 27.7 |  |  |  |  |  |  | 
2 | C=C1CCC[C@H]2[C@](C)(Cc3cc(OC(C)=O)ccc3O)[C@@H](C)CC[C@]12C | 25.5 | 21 |  |  |  |  |  |  | 
3 | CC(=O)Oc1ccc(O)c(C[C@H]2C(C)=CC[C@H]3C(C)(C)CCC[C@]23C)c1O | 10.5 | 10.5 | 11 | 11.8 | 11.3 | 12.6 | 14 | 11 | 11.8
4 | CC1=CC[C@H]2C(C)(C)CCC[C@]2(C)[C@H]1C[C@H]1C(=O)C=C[C@@H]1O [DYSIENONE] | 12.9 | 15.2 | 13.6 | 14.2 | 13.6 | 14.2 | 15.2 | 16.5 | 17.9
